Experimental data reported in ChEMBL document CHEMBL2346608, “New annelated thieno[2,3-e][1,2,3]triazolo[1,5-a]pyrimidines, with potent anticancer activity, designed through VLAK protocol” (2013).

Key:
Assay type in all cases: functional
[1] = Antiproliferative activity against human EKVX cells after 48 hrs by sulforhodamine B assay; settings: for TGI: read-out: pTGI (converted)
Summary of the method: (§1)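 Cells grown in RPMI 1640 with 5% FBS and 2 mM L-glutamine, plated at 5000–40,000 cells/well and preincubated 24 h at 37 °C, 5% CO2. Five drug concentrations (10-fold or ½-log dilutions from DMSO stocks) applied for 48 h. TCA-fixed (final 10% adherent, 16% suspension), SRB-stained, A515 read. Growth versus time-zero and control wells gave GI50, TGI, LC50.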

[2] = tested on: HT-29; assay: Antiproliferative activity against human HT-29 cells after 48 hrs by sulforhodamine B assay; settings: HT-29, 48 h; for TGI: read-out: pTGI (converted); summary of the method: as §1
[3] = tested on: MDA-MB-468; assay: Antiproliferative activity against human MDA-MB-468 cells after 48 hrs by sulforhodamine B assay; settings: MDA-MB-468, 48 h; for TGI: read-out: pTGI (converted); summary of the method: as §1
[4] = tested on: CAKI-1; assay: Antiproliferative activity against human CAKI-1 cells after 48 hrs by sulforhodamine B assay; settings: CAKI-1, 48 h; for CC50: read-out: pLC50 (the source's name) (converted); for TGI: read-out: pTGI (converted); summary of the method: as §1
[5] = tested on: NCI-H226; assay: Antiproliferative activity against human NCI-H226 cells after 48 hrs by sulforhodamine B assay; settings: NCI-H226, 48 h; for TGI: read-out: pTGI (converted); summary of the method: as §1
[6] = tested on: NCI-H460; assay: Antiproliferative activity against human NCI-H460 cells after 48 hrs by sulforhodamine B assay; settings: NCI-H460, 48 h; for TGI: read-out: pTGI (converted); summary of the method: as §1
[7] = tested on: SK-MEL-5; assay: Antiproliferative activity against human SK-MEL-5 cells after 48 hrs by sulforhodamine B assay; settings: SK-MEL-5, 48 h; for TGI: read-out: pTGI (converted); summary of the method: as §1
[8] = tested on: HCT-116; assay: Antiproliferative activity against human HCT116 cells after 48 hrs by sulforhodamine B assay; settings: HCT-116, 48 h; for TGI: read-out: pTGI (converted); summary of the method: as §1
[9] = tested on: HL-60; assay: Antiproliferative activity against human HL60 (TB) cells after 48 hrs by sulforhodamine B assay; settings: HL-60, 48 h; for CC50: read-out: pLC50 (the source's name) (converted); for TGI: read-out: pTGI (converted)
Summary of the method: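 NCI 60-cell panel protocol: cells in RPMI 1640 with 5% FBS and 2 mM L-glutamine, plated 24 h at 37 °C/5% CO2 before dosing. Compounds dissolved in DMSO and tested at five concentrations (10-fold or ½ log serial dilutions) for 48 h. Suspension cells fixed with 80% TCA (final 16%), SRB stained, absorbance at 515 nm. GI50 derived from time-zero-corrected growth.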

[10] = Antiproliferative activity against human Hs 578T cells after 48 hrs by sulforhodamine B assay; settings: for TGI: read-out: pTGI (converted); summary of the method: as §1
[11] = tested on: RPMI-8226; assay: Antiproliferative activity against human RPMI8226 cells after 48 hrs by sulforhodamine B assay; settings: RPMI-8226, 48 h; for CC50: read-out: pLC50 (the source's name) (converted); summary of the method: as §1
[12] = tested on: RXF 393; assay: Antiproliferative activity against human RXF393 cells after 48 hrs by sulforhodamine B assay; settings: RXF 393, 48 h; for TGI: read-out: pTGI (converted); summary of the method: as §1
[13] = tested on: SNB-19; assay: Antiproliferative activity against human SNB19 cells after 48 hrs by sulforhodamine B assay; settings: SNB-19, 48 h; for TGI: read-out: pTGI (converted); summary of the method: as §1
[14] = tested on: SK-OV-3; assay: Antiproliferative activity against human SKOV3 cells after 48 hrs by sulforhodamine B assay; settings: SK-OV-3, 48 h; for TGI: read-out: pTGI (converted); summary of the method: as §1
[15] = tested on: OVCAR-4; assay: Antiproliferative activity against human OVCAR4 cells after 48 hrs by sulforhodamine B assay; settings: OVCAR-4, 48 h; for TGI: read-out: pTGI (converted); summary of the method: as §1
[16] = tested on: NCI-H23; assay: Antiproliferative activity against human NCI-H23 cells after 48 hrs by sulforhodamine B assay; settings: NCI-H23, 48 h; for TGI: read-out: pTGI (converted); summary of the method: as §1
[17] = tested on: UACC-62; assay: Antiproliferative activity against human UACC62 cells after 48 hrs by sulforhodamine B assay; settings: UACC-62, 48 h; for TGI: read-out: pTGI (converted)
Summary of the method: (§2)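 Cells in RPMI 1640 with 5% FBS and 2 mM L-glutamine were seeded at 5000–40,000/well according to doubling time and preincubated 24 h at 37 °C in 5% CO2. Time-zero plates were TCA-fixed when drug was added. Five 10-fold or ½-log dilutions from DMSO stocks were added for 48 h. After SRB staining, A515 was read and GI50 derived from [(Ti−Tz)/(C−Tz)]×100 = 50.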

[18] = tested on: 786-0; assay: Antiproliferative activity against human 786-0 cells after 48 hrs by sulforhodamine B assay; settings: 786-0, 48 h; for TGI: read-out: pTGI (converted); summary of the method: as §1
[19] = tested on: TK-10; assay: Antiproliferative activity against human TK10 cells after 48 hrs by sulforhodamine B assay; settings: TK-10, 48 h; for TGI: read-out: pTGI (converted); summary of the method: as §2
[20] = tested on: SF-268; assay: Antiproliferative activity against human SF268 cells after 48 hrs by sulforhodamine B assay; settings: SF-268, 48 h; for TGI: read-out: pTGI (converted); summary of the method: as §1
[21] = tested on: MDA-MB-231; assay: Antiproliferative activity against human MDA-MB-231 cells after 48 hrs by sulforhodamine B assay; settings: MDA-MB-231, 48 h; for TGI: read-out: pTGI (converted); summary of the method: as §1
[22] = tested on: CCRF-CEM; assay: Antiproliferative activity against human CCRF-CEM cells after 48 hrs by sulforhodamine B assay; settings: for TGI: read-out: pTGI (converted); summary of the method: as §1
[23] = tested on: K562; assay: Antiproliferative activity against human K562 cells after 48 hrs by sulforhodamine B assay; settings: K562, 48 h; summary of the method: as §1
[24] = tested on: ACHN; assay: Antiproliferative activity against human ACHN cells after 48 hrs by sulforhodamine B assay; settings: for TGI: read-out: pTGI (converted); summary of the method: as §1
[25] = tested on: OVCAR-8; assay: Antiproliferative activity against human OVCAR8 cells after 48 hrs by sulforhodamine B assay; settings: OVCAR-8, 48 h; for TGI: read-out: pTGI (converted); summary of the method: as §1
[26] = tested on: MDA-MB-435; assay: Antiproliferative activity against human MDA-MB-435 cells after 48 hrs by sulforhodamine B assay; settings: MDA-MB-435, 48 h; for TGI: read-out: pTGI (converted); summary of the method: as §1
[27] = tested on: M14; assay: Antiproliferative activity against human M14 cells after 48 hrs by sulforhodamine B assay; settings: M14, 48 h; for TGI: read-out: pTGI (converted); summary of the method: as §1

SMILES: O=C(CCCn1c(=O)c2sc3ccccc3c2n2nnc(-c3ccccc3)c12)NCCc1c[nH]cn1
- GI50 [1]: 2.69 µM
- LC50 [1]: > 100 µM
- TGI [1]: 8.71 µM
- GI50 [2]: 1.35 µM
- LC50 [2]: 7.41 µM
- TGI [2]: 3.16 µM
- GI50 [3]: 1.7 µM
- LC50 [3]: 7.94 µM
- TGI [3]: 3.72 µM
- GI50 [4]: 0.182 µM
- CC50 [4]: 4.47 µM
- TGI [4]: 1.7 µM
- GI50 [5]: 18.6 µM
- LC50 [5]: 75.9 µM
- TGI [5]: 38 µM
- GI50 [6]: 1.86 µM
- LC50 [6]: 7.76 µM
- TGI [6]: 3.8 µM
- GI50 [7]: 1.91 µM
- LC50 [7]: 8.91 µM
- TGI [7]: 4.07 µM
- GI50 [8]: 0.339 µM
- LC50 [8]: > 100 µM
- TGI [8]: 1.66 µM
- GI50 [9]: 1.41 µM
- CC50 [9]: > 100 µM
- TGI [9]: 6.31 µM
- GI50 [10]: 1.74 µM
- TGI [10]: 4.07 µM
- CC50 [11]: > 100 µM
- GI50 [12]: 2.51 µM
- LC50 [12]: > 100 µM
- TGI [12]: 5.01 µM
- GI50 [13]: 1.7 µM
- LC50 [13]: > 100 µM
- TGI [13]: 5.01 µM
- GI50 [14]: 3.47 µM
- LC50 [14]: 66.1 µM
- TGI [14]: 15.5 µM
- GI50 [15]: 1.74 µM
- TGI [15]: 3.8 µM
- GI50 [16]: 2.95 µM
- LC50 [16]: > 100 µM
- TGI [16]: 11.7 µM
- GI50 [17]: 1.91 µM
- LC50 (concentration killing 50% of cells) [17]: 6.61 µM
- TGI [17]: 3.55 µM
- GI50 [18]: 1.58 µM
- TGI [18]: 3.55 µM
- GI50 [19]: 2.14 µM
- TGI [19]: 3.98 µM
- GI50 [20]: 1.78 µM
- LC50 [20]: 7.76 µM
- TGI [20]: 3.72 µM
- GI50 [21]: 1.91 µM
- LC50 [21]: 6.76 µM
- TGI [21]: 3.63 µM
- LC50 [22]: > 100 µM
- TGI [22]: > 100 µM
- GI50 [23]: 0.437 µM
- GI50 [24]: 1.66 µM
- LC50 (50% lethal concentration) [24]: 5.5 µM
- TGI [24]: 3.02 µM
- GI50 [25]: 0.324 µM
- LC50 [25]: > 100 µM
- TGI [25]: 2.82 µM
- GI50 [26]: 1.48 µM
- LC50 [26]: 6.31 µM
- TGI [26]: 3.09 µM
- GI50 [27]: 1.7 µM
- TGI [27]: 3.8 µM

SMILES: O=C(CCCn1c(=O)c2sc3ncccc3c2n2nnc(-c3ccccc3)c12)NCCc1c[nH]cn1
- GI50 [1]: 15.1 µM
- LC50 [1]: > 100 µM
- TGI [1]: 44.7 µM
- GI50 [2]: 3.89 µM
- LC50 [2]: > 100 µM
- TGI [2]: 55 µM
- GI50 [3]: 8.13 µM
- LC50 [3]: 79.4 µM
- TGI [3]: 27.5 µM
- GI50 [4]: 2.88 µM
- CC50 [4]: 72.4 µM
- TGI [4]: 14.5 µM
- GI50 [5]: 11.7 µM
- LC50 [5]: 74.1 µM
- TGI [5]: 29.5 µM
- GI50 [6]: 3.63 µM
- LC50 [6]: 42.7 µM
- TGI [6]: 13.2 µM
- GI50 [7]: 16.2 µM
- LC50 [7]: > 100 µM
- TGI [7]: > 100 µM
- GI50 [8]: 0.38 µM
- LC50 [8]: 38.9 µM
- TGI [8]: 10 µM
- GI50 [9]: 1.41 µM
- CC50 [9]: 50.1 µM
- TGI [9]: 4.79 µM
- GI50 [10]: 11.2 µM
- LC50 [10]: 87.1 µM
- TGI [10]: 31.6 µM
- GI50 [11]: 5.13 µM
- CC50 [11]: > 100 µM
- TGI ([11]; read-out: pTGI (converted)): 35.5 µM
- GI50 [12]: 14.8 µM
- LC50 [12]: 77.6 µM
- TGI [12]: 33.9 µM
- GI50 [13]: 10.7 µM
- LC50 [13]: > 100 µM
- TGI [13]: 33.9 µM
- GI50 [14]: 14.5 µM
- LC50 [14]: 53.7 µM
- TGI [14]: 27.5 µM
- GI50 [15]: 15.5 µM
- LC50 (concentration killing 50% of cells) [15]: 67.6 µM
- TGI [15]: 32.4 µM
- GI50 [16]: 14.5 µM
- LC50 [16]: 70.8 µM
- TGI [16]: 32.4 µM
- GI50 [17]: 15.8 µM
- LC50 (concentration killing 50% of cells) [17]: 57.5 µM
- TGI [17]: 30.2 µM
- GI50 [18]: 12.6 µM
- CC50 ([18]; read-out: pLC50 (the source's name) (converted)): 52.5 µM
- TGI [18]: 25.7 µM
- GI50 [19]: 13.5 µM
- LC50 [19]: 57.5 µM
- TGI [19]: 28.2 µM
- GI50 [20]: 11.7 µM
- LC50 [20]: 72.4 µM
- TGI [20]: 28.8 µM
- GI50 [21]: 17.8 µM
- LC50 [21]: 67.6 µM
- TGI [21]: 34.7 µM
- GI50 [22]: 0.224 µM
- LC50 [22]: > 100 µM
- TGI [22]: 4.47 µM
- GI50 [23]: 0.309 µM
- LC50 (concentration killing 50% of cells) [23]: > 100 µM
- TGI ([23]; read-out: pTGI (converted)): 15.5 µM
- GI50 [24]: 15.5 µM
- LC50 (50% lethal concentration) [24]: 63.1 µM
- TGI [24]: 30.9 µM
- GI50 [25]: 0.0955 µM
- LC50 [25]: 67.6 µM
- TGI [25]: 17.4 µM
- GI50 [26]: 0.49 µM
- LC50 [26]: > 100 µM
- TGI [26]: 20.4 µM
- GI50 [27]: 3.47 µM
- LC50 [27]: 50.1 µM
- TGI [27]: 19.5 µM
